In ChEMBL document CHEMBL1136008, “Novel tricyclic poly(ADP-ribose) polymerase-1 inhibitors with potent anticancer chemopotentiating activity: design, synthesis, and X-ray cocrystal structure” (J Med Chem, 2002):

What was measured:
SW-620 [1] = assay: Cytotoxic potentiation of Topotecan (TP) by the compound in human colon carcinoma SW620 cell line; format: functional, cell-based
Method in brief: (§1)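 Cells were seeded 16–24 h before treatment, then exposed continuously for 5 days to increasing concentrations of temozolomide or topotecan, with or without 0.4 μM PARP-1 inhibitor. Final DMSO was 1%. Relative cell number was measured by SRB assay. Growth IC50 values came from point-to-point analysis of growth curves. PF50 = IC50 of cytotoxic agent alone / IC50 with inhibitor. Data are mean ± SEM of three independent experiments.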

A549 [2] = assay: Cytotoxic potentiation of Topotecan (TP) by the compound in human lung carcinoma A549 cell line; format: functional, cell-based; method in brief: as §1
LoVo [3] = assay: Cytotoxic potentiation of Topotecan (TP) by the compound in (human colorectal cancer LoVo cell line; format: functional, cell-based; method in brief: as §1
A549 [4] = assay: (§2) Cytotoxicity potentiation of Topotecan in human lung carcinoma A549 cells by the compound as potentiation factor at 50% growth inhibition; format: functional; method in brief: as §1
[5] = target: T1, Poly [ADP-ribose] polymerase 1 (Homo sapiens, UniProt P09874)
A549 [6] = assay: as §2; format: functional; method in brief: as §1; remark: listed apart in the source
SW-620 [7] = assay: Cytotoxicity potentiation of Topotecan in human lung carcinoma SW620 cell line by the compound as potentiation factor at 50% growth inhibition; format: functional; details: in the assay text read “human colon carcinoma” for “human lung carcinoma”; method in brief: as §1
[8] = target: T1, Poly [ADP-ribose] polymerase 1; remark: listed apart in the source
LoVo [9] = assay: Cytotoxic potentiation of Tomozolomide (TM) by the compound in human colorectal carcinoma LoVo cell line; format: functional, cell-based; method in brief: as §1
LoVo [10] = assay: Cytotoxic potentiation of Topotecan (TP) by the compound in human colorectal carcinoma LoVo cell line; format: functional, cell-based; method in brief: as §1

T1 sequence (P09874 whole entry): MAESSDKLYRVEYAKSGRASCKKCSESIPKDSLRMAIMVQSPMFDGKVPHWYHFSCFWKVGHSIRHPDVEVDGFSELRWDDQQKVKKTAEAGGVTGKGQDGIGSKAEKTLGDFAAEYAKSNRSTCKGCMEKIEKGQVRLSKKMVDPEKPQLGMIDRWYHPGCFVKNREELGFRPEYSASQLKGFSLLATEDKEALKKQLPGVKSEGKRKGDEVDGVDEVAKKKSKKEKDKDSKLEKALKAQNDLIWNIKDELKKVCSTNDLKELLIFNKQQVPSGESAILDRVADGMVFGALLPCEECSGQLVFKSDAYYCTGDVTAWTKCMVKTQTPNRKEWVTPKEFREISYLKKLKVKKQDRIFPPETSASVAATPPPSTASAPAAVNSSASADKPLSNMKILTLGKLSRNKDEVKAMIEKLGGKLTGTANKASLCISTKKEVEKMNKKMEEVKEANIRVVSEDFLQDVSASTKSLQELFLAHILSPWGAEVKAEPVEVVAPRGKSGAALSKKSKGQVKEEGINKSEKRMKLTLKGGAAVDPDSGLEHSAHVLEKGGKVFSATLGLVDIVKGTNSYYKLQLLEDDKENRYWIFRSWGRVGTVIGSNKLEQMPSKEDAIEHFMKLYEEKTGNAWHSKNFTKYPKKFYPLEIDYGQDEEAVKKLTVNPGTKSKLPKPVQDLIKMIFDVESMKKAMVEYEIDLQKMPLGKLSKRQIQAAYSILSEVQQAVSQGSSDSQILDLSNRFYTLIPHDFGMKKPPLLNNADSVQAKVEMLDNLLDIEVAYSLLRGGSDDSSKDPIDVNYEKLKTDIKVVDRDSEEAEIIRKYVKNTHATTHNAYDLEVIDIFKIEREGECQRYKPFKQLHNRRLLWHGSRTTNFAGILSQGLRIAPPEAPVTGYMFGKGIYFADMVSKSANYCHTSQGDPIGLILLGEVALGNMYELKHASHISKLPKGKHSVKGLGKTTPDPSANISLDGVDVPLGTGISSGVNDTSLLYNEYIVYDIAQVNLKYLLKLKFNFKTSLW

Row | SMILES | PF50 (A549 [4]) | Ki [5] [nM] | other results
1 | CC[C@@]1(O)C(=O)OCc2c1cc1n(c2=O)Cc2cc3c(CN(C)C)c(O)ccc3nc2-1 [TOPOTECAN] | – | – | IC50 (SW-620 [1]): 3.2 nM; IC50 (A549 [2]): 24 nM; IC50 (LoVo [3]): 0.0116 µM
2 | O=C1NCCc2c(-c3ccc(F)cc3)[nH]c3cccc1c23 | 2.3 | – | –
3 | Cn1nnc2c(C(N)=O)ncn2c1=O [TEMOZOLOMIDE] | – | – | IC50 (LoVo [3]; in the assay text read “Temozolomide (TM)” for “Topotecan (TP)”): 595 µM
4 | O=C1NCCc2c(C(c3ccccc3)c3ccccc3)[nH]c3cccc1c23 | – | 23 | –
5 | Nc1cccc(-c2[nH]c3cccc4c3c2CCNC4=O)c1 | – | 7 | –
6 | COc1ccc(-c2[nH]c3cccc4c3c2CCNC4=O)cc1 | – | 6 | –
7 | CN(C)Cc1ccc(-c2[nH]c3cccc4c3c2CNC4=O)cc1 | 2.2 | – | –
8 | O=C1NCc2c(-c3ccccc3)[nH]c3cccc1c23 | – | < 5 | –
9 | COc1[nH]c2cccc3c2c1CCNC3=O | – | 10 | –
10 | O=C1NCCc2c(-c3ccc[nH]3)[nH]c3cccc1c23 | – | 8 | –
11 | O=C1NCCc2c(-c3ccc(Cn4cccc4)cc3)[nH]c3cccc1c23 | 2 | – | PF50 (A549 [6]): 2; PF50 (SW-620 [7]): 1.8; IC50 (SW-620 [1]): 1.8 nM; IC50 (A549 [2]): 12 nM; Ki [8]: 6 nM; IC50 (LoVo [9]): 76 µM; IC50 (LoVo [10]): 6.5 nM
12 | O=C1NCCc2c[nH]c3cccc1c23 | 1.1 | – | –
13 | Cn1c(-c2ccccc2)c2c3c(cccc31)C(=O)NCC2 | 1.7 | – | –
14 | CN(C)Cc1cccc(-c2[nH]c3cccc4c3c2CNC4=O)c1 | – | < 5 | –
15 | O=C1NCCc2c(-c3cccc(C(F)(F)F)c3)[nH]c3cccc1c23 | – | 6 | –
16 | CN1CCc2c(-c3ccccc3)n(C)c3cccc(c23)C1=O | 1.2 | – | –
17 | CN(C)Cc1cccc(-c2[nH]c3cccc4c3c2CCNC4=O)c1 | 2.1 | 8 | –
18 | N#Cc1[nH]c2cccc3c2c1CCNC3=O | – | 11 | –
19 | O=C1NCCc2c(O)[nH]c3cccc1c23 | – | 370 | –
20 | O=C1NCCc2c(-c3ccccc3)[nH]c3cccc1c23 | 1.8 | – | –
21 | CN(C)Cc1ccc(-c2[nH]c3cccc4c3c2CCNC4=O)cc1 | 2.4 | – | –
